Assay results published in ChEMBL document CHEMBL4732196, “Structural optimization towards promising β-methyl-4-acrylamido quinoline derivatives as PI3K/mTOR dual inhibitors for anti-cancer therapy: The in vitro and in vivo biological evaluation” (Eur J Med Chem, 2021).

Experiments:
[1] = target: T1, Phosphatidylinositol 4,5-bisphosphate 3-kinase catalytic subunit gamma isoform (Homo sapiens, UniProt P48736); assay: Inhibition of recombinant human full-length His-tagged PI3Kgamma expressed in baculovirus expression system using PIP2 as substrate measured after 1 hr by ADP-glo assay
U-87 MG = assay: Antitumour activity against human U87MG cells xenografted in ICR nude mouse assessed as tumour growth inhibition at 30 mg/kg, po every other day for 24 days relative to control; format: functional, U-87MG ATCC; details: 576 h, time 24 day, read-out: TGI
How it was run: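 Male ICR nude mice inoculated subcutaneously with 5 × 10⁶ U87MG cells. Once tumours reached about 200 mm³, mice were randomised and dosed by oral gavage every other day for 24 days. Tumour volume (length × width² × 0.5) and body weight recorded every 4 days. Inhibition = 100 × {1 − [(final − initial volume) treated]/[(final − initial volume) vehicle]}.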

[2] = target: T2, Phosphatidylinositol 4,5-bisphosphate 3-kinase catalytic subunit beta isoform (Homo sapiens, UniProt P42338); assay: Inhibition of PI3Kbeta (unknown origin) using PIP2 as substrate measured after 1 hr by ADP-glo assay
PC-3 = assay: Growth inhibition of human PC3 cells after 72 hrs by sulforhodamine B assay; format: functional
[3] = target: Mitogen-activated protein kinase 4 (Homo sapiens) (UniProt P31152); assay: Inhibition of human partial length ERK4 (M1 to L365 residues) expressed in mammalian expression system assessed as residual activity at 10 uM by kinome scan method relative to control
How it was run: (§1)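 KINOMEscan binding assay, test compound at 10 μM against a 52-kinase panel. % Ctrl = (compound signal − positive control signal)/(negative control signal − positive control signal) × 100, with DMSO as negative control (100%) and a positive control (0%).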

[4] = target: Phosphatidylinositol 4-phosphate 5-kinase type-1 alpha (Homo sapiens) (UniProt Q99755); assay: Inhibition of human full length PIP5K1A (M1 to H562 residues) expressed in bacterial expression system assessed as residual activity at 10 uM by kinome scan method relative to control; how it was run: as §1
Sequence of Phosphatidylinositol 4-phosphate 5-kinase type-1 alpha (Homo sapiens) (Q99755 whole entry, the tested form may be a part, canonical isoform): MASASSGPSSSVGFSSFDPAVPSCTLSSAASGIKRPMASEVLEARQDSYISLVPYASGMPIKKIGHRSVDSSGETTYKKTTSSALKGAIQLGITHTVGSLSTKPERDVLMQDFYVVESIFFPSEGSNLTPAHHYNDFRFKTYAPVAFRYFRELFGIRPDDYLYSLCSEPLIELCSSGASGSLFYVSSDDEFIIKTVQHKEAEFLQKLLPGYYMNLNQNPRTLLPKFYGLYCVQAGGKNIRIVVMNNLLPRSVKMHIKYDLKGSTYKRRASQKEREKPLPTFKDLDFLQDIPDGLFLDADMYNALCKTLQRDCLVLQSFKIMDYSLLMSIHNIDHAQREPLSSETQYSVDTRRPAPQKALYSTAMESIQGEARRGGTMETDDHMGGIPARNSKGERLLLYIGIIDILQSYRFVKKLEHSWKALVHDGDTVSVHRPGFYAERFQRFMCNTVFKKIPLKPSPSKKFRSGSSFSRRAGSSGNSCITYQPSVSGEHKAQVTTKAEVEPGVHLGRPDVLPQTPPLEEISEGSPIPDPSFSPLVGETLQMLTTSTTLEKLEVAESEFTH

[5] = target: T3, Phosphatidylinositol 4,5-bisphosphate 3-kinase catalytic subunit alpha isoform (Homo sapiens, UniProt P42336); assay: Inhibition of human partial length PIK3CA (R108 to N1068 residues) expressed in mammalian expression system assessed as residual activity at 10 uM by kinome scan method relative to control
T3 sequence (P42336 whole entry, the tested form may be a part, canonical isoform): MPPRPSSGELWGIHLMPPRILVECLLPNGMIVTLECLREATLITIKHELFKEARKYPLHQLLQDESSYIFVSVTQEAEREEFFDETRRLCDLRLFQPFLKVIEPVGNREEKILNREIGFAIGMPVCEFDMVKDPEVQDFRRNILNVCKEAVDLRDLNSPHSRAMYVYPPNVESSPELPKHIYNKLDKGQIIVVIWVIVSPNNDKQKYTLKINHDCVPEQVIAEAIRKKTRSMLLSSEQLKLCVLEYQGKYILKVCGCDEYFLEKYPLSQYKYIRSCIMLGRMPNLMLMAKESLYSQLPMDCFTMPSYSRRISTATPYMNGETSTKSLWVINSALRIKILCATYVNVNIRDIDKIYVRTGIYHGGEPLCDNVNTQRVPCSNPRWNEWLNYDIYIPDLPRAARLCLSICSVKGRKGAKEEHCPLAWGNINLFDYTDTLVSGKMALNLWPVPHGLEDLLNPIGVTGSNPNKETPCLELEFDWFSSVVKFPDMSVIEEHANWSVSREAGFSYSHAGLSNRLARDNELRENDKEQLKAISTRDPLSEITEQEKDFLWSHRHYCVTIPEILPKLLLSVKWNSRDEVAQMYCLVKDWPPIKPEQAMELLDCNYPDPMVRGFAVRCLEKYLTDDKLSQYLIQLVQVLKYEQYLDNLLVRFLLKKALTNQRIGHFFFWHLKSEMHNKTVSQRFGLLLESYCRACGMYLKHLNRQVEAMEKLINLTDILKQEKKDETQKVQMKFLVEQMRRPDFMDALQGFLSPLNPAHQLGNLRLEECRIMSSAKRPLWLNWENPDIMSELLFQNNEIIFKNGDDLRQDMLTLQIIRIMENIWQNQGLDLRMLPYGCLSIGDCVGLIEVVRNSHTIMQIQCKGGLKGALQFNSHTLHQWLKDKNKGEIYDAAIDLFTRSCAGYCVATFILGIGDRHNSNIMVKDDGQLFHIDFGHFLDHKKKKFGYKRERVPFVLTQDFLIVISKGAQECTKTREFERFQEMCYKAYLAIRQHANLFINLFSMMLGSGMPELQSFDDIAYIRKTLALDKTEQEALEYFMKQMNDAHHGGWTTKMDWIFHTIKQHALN
How it was run: (§2)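 KINOMEscan competitive binding screen at 10 μM test compound against a 52-kinase panel. Output is % Ctrl = (test signal − positive control signal)/(negative control signal − positive control signal) × 100. DMSO is the negative control (100%) and the positive control is set to 0%.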

[6] = target: Serine/threonine-protein kinase TNNI3K (Homo sapiens) (UniProt Q59H18); assay: Inhibition of human full length TNNI3K (M1 to S835 residues) expressed in bacterial expression system assessed as residual activity at 10 uM by kinome scan method relative to control; how it was run: as §1
[7] = Cmax in Sprague-Dawley rat at 5 mg/kg, po; format: ADME, organism-based; parameters: route oral, dose 5 mg/kg; details: in vivo
How it was run: (§3)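 Male Sprague-Dawley rats (n = 3) given a single oral gavage of 5 mg/kg as a homogeneous opaque suspension in 0.5% methylcellulose; plasma concentration-time curves used to derive mean PK parameters.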

[8] = target: Ankyrin repeat and protein kinase domain-containing protein 1 (Homo sapiens) (UniProt Q8NFD2); assay: Inhibition of human partial length ANKK1 (M1 to A305 residues) expressed in bacterial system assessed as residual activity at 10 uM by kinome scan method relative to control; how it was run: as §1
[9] = target: Activin receptor type-2A (Homo sapiens) (UniProt P27037); assay: Inhibition of human partial length ACVR2A (V171 to T499 residues) expressed in bacterial system assessed as residual activity at 10 uM by kinome scan method relative to control; how it was run: as §1
[10] = target: Serine/threonine-protein kinase mTOR (Homo sapiens, UniProt P42345); assay: Inhibition of recombinant human N-terminal FLAG-tagged mTOR (1362 to end amino acids) using ULight-4E-BP1 as substrate incubated for 1 hr by LANCE Ultra assay
[11] = target: Dual specificity mitogen-activated protein kinase kinase 7 (Homo sapiens) (UniProt O14733); assay: Inhibition of human full length MKK7 (M1 to R419 residues) expressed in mammalian expression system assessed as residual activity at 10 uM by kinome scan method relative to control; how it was run: as §1
Sequence of Dual specificity mitogen-activated protein kinase kinase 7 (Homo sapiens) (O14733 whole entry, the tested form may be a part): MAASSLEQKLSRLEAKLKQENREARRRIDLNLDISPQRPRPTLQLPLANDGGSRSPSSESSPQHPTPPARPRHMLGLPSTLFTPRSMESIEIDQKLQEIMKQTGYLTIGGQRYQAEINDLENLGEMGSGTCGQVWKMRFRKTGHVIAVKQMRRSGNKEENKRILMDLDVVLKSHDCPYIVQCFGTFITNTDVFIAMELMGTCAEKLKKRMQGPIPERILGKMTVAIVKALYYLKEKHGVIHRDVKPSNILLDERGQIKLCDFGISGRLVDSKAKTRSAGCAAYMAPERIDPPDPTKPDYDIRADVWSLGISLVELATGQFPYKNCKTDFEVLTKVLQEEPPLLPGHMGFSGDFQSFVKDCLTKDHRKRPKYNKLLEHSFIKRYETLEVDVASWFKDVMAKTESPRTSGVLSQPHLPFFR

[12] = target: BMP-2-inducible protein kinase (Homo sapiens) (UniProt Q9NSY1); assay: Inhibition of human partial length BIKE (S34 to N329 residues) expressed in bacterial system assessed as residual activity at 10 uM by kinome scan method relative to control; how it was run: as §1
[13] = target: Receptor-interacting serine/threonine-protein kinase 4 (Homo sapiens) (UniProt P57078); assay: Inhibition of human partial length RIPK4 (M1 to V303 residues) expressed in mammalian expression system assessed as residual activity at 10 uM by kinome scan method relative to control; how it was run: as §2
Sequence of Receptor-interacting serine/threonine-protein kinase 4 (Homo sapiens) (P57078 whole entry, the tested form may be a part): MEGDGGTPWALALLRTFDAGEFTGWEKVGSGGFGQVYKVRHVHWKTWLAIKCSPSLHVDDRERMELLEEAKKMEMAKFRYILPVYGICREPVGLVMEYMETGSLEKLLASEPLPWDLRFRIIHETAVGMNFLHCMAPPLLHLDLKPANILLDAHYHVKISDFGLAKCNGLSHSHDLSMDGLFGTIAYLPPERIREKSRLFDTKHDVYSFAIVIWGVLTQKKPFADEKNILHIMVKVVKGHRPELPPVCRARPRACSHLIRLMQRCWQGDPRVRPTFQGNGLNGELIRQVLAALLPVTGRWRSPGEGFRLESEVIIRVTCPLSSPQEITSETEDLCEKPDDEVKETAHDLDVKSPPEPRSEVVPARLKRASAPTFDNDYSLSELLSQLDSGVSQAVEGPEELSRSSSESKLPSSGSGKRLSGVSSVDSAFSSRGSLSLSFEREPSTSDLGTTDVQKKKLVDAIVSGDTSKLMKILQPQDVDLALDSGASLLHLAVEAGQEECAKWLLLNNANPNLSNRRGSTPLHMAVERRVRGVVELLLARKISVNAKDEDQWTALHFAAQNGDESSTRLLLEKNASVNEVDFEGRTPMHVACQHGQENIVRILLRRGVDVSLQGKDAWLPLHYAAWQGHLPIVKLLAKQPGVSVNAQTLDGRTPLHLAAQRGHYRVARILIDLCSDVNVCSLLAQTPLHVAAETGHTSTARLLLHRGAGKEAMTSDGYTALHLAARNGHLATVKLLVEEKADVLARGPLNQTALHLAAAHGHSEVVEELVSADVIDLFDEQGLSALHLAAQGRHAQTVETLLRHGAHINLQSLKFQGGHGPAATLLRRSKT

[14] = target: Mitogen-activated protein kinase kinase kinase 13 (Homo sapiens) (UniProt O43283); assay: Inhibition of human full length LZK (M1 to W966 residues) expressed in bacterial expression system assessed as residual activity at 10 uM by kinome scan method relative to control; how it was run: as §1
[15] = target: Interleukin-1 receptor-associated kinase 3 (Homo sapiens) (UniProt Q9Y616); assay: Inhibition of human partial length IRAK3 (V147 to E596 residues) expressed in bacterial expression system assessed as residual activity at 10 uM by kinome scan method relative to control; how it was run: as §1
Sequence of Interleukin-1 receptor-associated kinase 3 (Homo sapiens) (Q9Y616 whole entry, the tested form may be a part): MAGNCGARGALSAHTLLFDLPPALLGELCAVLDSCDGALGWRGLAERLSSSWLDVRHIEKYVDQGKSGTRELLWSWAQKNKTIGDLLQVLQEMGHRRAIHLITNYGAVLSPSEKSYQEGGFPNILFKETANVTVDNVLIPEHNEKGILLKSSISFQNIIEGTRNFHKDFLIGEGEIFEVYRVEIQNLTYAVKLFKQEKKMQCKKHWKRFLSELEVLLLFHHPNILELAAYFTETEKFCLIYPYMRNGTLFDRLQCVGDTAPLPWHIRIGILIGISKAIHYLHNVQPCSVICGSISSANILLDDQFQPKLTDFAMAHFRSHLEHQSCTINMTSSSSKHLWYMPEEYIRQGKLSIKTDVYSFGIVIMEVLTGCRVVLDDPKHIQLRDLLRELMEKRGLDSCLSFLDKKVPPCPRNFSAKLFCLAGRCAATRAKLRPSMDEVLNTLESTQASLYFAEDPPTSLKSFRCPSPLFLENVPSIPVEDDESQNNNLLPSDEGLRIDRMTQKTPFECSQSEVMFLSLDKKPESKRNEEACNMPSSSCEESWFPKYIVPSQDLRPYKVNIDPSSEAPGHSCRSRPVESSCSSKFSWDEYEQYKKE

[16] = target: Cyclin-dependent kinase 8 (Homo sapiens) (UniProt P49336); assay: Inhibition of human partial length CDK8 (M1 to T360 residues) expressed in bacterial system assessed as residual activity at 10 uM by kinome scan method relative to control; how it was run: as §1
[17] = target: T1, Phosphatidylinositol 4,5-bisphosphate 3-kinase catalytic subunit gamma isoform; assay: Inhibition of human partial length PIK3CG (S144 to A1102 residues) expressed in mammalian expression system assessed as residual activity at 10 uM by kinome scan method relative to control; how it was run: as §2
[18] = AUC(0 to t) in Sprague-Dawley rat at 5 mg/kg, po; format: ADME, organism-based; parameters: dose 5 mg/kg; details: in vivo; how it was run: as §3
[19] = target: Phosphatidylinositol 3-kinase catalytic subunit type 3 (Homo sapiens) (UniProt Q8NEB9); assay: Inhibition of human partial length VPS34 (S282 to H879 residues) expressed in mammalian expression system assessed as residual activity at 10 uM by kinome scan method relative to control; how it was run: as §2
[20] = target: T2, Phosphatidylinositol 4,5-bisphosphate 3-kinase catalytic subunit beta isoform; assay: Inhibition of human partial length PIK3CB (P118 to S1070 residues) expressed in mammalian expression system assessed as residual activity at 10 uM by kinome scan method relative to control; how it was run: as §2
[21] = target: T3, Phosphatidylinositol 4,5-bisphosphate 3-kinase catalytic subunit alpha isoform; assay: Inhibition of recombinant human PI3Kalpha using PIP2 as substrate incubated for 1 hr by kinase-glo luminescent assay
[22] = target: Phosphatidylinositol 3-kinase C2 domain-containing subunit gamma (Homo sapiens) (UniProt O75747); assay: Inhibition of human partial length PIK3C2G (M1 to I1446 residues) expressed in mammalian expression system assessed as residual activity at 10 uM by kinome scan method relative to control; how it was run: as §1
Sequence of Phosphatidylinositol 3-kinase C2 domain-containing subunit gamma (Homo sapiens) (O75747 whole entry, the tested form may be a part, canonical isoform): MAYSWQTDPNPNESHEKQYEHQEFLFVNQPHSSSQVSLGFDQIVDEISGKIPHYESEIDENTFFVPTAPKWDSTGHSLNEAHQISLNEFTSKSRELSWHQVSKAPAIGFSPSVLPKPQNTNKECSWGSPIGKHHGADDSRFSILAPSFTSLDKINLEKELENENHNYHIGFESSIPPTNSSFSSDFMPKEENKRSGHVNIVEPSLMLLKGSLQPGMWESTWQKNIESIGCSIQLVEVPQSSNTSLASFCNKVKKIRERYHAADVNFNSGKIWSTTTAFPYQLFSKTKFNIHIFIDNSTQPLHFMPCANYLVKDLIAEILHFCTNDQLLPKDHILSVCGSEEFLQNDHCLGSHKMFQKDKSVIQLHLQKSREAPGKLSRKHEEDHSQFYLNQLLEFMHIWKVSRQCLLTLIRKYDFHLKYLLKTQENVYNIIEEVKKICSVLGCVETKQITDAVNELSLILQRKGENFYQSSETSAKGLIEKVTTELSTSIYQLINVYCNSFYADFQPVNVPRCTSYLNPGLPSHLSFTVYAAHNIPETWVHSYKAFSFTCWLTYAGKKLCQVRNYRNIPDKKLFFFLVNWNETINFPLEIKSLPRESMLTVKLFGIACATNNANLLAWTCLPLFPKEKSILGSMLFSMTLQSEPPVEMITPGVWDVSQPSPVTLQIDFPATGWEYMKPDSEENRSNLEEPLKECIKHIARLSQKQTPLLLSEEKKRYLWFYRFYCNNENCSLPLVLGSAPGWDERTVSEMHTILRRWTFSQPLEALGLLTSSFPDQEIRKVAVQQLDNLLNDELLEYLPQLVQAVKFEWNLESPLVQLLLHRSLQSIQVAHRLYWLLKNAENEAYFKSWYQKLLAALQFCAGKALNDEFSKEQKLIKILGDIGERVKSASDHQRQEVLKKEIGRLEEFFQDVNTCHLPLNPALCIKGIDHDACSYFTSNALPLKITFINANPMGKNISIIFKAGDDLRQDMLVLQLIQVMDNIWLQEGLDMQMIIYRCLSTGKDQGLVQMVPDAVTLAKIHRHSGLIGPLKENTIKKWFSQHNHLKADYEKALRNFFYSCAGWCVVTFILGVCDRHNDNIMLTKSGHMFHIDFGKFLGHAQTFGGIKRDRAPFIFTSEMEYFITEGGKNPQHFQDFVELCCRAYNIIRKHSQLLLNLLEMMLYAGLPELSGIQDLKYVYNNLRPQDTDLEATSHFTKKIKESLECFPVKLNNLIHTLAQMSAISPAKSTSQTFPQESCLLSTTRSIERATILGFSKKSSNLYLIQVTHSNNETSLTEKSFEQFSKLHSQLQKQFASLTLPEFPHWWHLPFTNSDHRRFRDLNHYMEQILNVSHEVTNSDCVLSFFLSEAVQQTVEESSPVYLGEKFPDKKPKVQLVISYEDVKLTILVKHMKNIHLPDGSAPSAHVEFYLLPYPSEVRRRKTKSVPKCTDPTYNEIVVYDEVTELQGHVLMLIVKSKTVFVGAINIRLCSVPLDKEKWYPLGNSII

[23] = target: Phosphatidylinositol 4,5-bisphosphate 3-kinase catalytic subunit delta isoform (Homo sapiens, UniProt O00329); assay: Inhibition of PI3Kdelta (unknown origin) using PIP2 as substrate measured after 1 hr by ADP-glo assay

Structure (SMILES): COc1ncc(-c2ccc3nccc(/C(C)=C/C(=O)N4CCN(C)CC4)c3c2)cc1NS(=O)(=O)c1ccc(F)cc1F
- IC50 [1]: 1.3 nM
- inhibition in vivo at 30 mg/kg (U-87 MG): 93.5%
- IC50 [2]: 0.67 nM
- GI50 (PC-3): 360 nM
- Activity [3]: 100%
- Activity [4]: 45%
- Activity [5]: 0%
- Activity [6]: 87%
- Cmax [7]: 903 ng/mL
- Activity [8]: 100%
- Activity [9]: 100%
- IC50 [10]: 5 nM
- Activity [11]: 73%
- Activity [12]: 49%
- Activity [13]: 82%
- Activity [14]: 53%
- Activity [15]: 24%
- Activity [16]: 96%
- Activity [17]: 0%
- AUC(0-t) [18]: 1340 ng·h/mL
- Activity [19]: 0.1%
- Activity [20]: 0%
- IC50 [21]: 0.8 nM
- Activity [22]: 0%
- IC50 [23]: 1.3 nM
